bCat KO growth: beta-catenin-lacking colon tumor cell growth suppression; HCT116 beta-catenin knockout viability, CellTiter-Glo, 60 h; stronger effect = lower value; viability, % at 10 µM; 1.5% of 140,000 active;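 active = viability at or under a set limit, the compound median less 4 SD, cut at about 6% in these data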;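 note: 0% = Hyamine 1622 control at 20 µM and 100% = untreated cell control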
Lung fibro prol: blocks proliferation of human lung fibroblasts | LL 47 human lung fibroblast viability, ATP luminescence; stronger effect = lower value | viability, % at 10 µM | AID 719 | 1.1% of 85,000 active;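 active = viability at or below 50% in the single dose screen; inactive = viability above 50%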;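 note: compound exposure lasted 72 h before the ATP readout; 100% = median luminescence of untreated cell-only wells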
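Material: human LL 47 lung fibroblast cells; quantity: 1,150 cells/well; medium: IMEM plus 15% FBS; doses: 0.1% DMSO in all compound wells; timing: overnight attachment after seeding, then 72 h compound exposure at 37 °C; detection: CellTiter-Glo luminescence; measure: % viability of median cell-only signal; controls: cell-only wells, no compound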
HUVEC prolif 384: human endothelial cell proliferation inhibition; HUVEC proliferation, CellTiter-Glo luminescence, 72 h; stronger effect = lower value; viability, % at 10 µM (by protocol); 1.1% of 86,000 active; AID 648;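 active = viability at or below 30%; inactive = viability above 30%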;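 note: 100% = median luminescence of DMSO-only cell control wells on each plate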
HCT116 PTEN-null: growth suppressors of cells with PTEN tumor suppressor deletion. viability, % at 10 µM. HCT116 PTEN-null viability, CellTiter-Glo, 60 h; stronger effect = lower value. AID 827. 1.2% of 140,000 active;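 active = viability at or below a set limit, 4 SD under the median of all tested compounds, cut at about 3.7% in these data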;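 note: PTEN knockout HCT116 line with beta catenin targeted HCT116 as companion control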
H69AR inhibit: blocks growth of human H69AR lung tumor cells; H69AR lung tumor viability, ATP luminescence, 72 h; stronger effect = lower value; viability, % at 10 µM; 6% of 85,000 active; AID 598;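 active = viability at or below 40%; inactive = viability above 40%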;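 note: multidrug resistant small cell line overexpressing MRP-1 efflux transporter; 100% = mean luminescence of untreated control wells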
Numbers without * were called inactive; x = no result given. The entries come from a sample that favours hits as a whole.

SMILES	bCat KO growth	Lung fibro prol	HUVEC prolif 384	HCT116 PTEN-null	H69AR inhibit
C=CC(C)(C)c1cc2cc3ccoc3cc2oc1=O	92	x	x	87	x
C=CCOC(=O)/C(=C/c1cccc2ccccc12)NC(=O)c1ccccc1	88	x	x	88	x
CCC(=O)N=c1sc2cc(F)cc(F)c2n1C	x	94	77	x	87
CNC(=O)N(C1=NCC(C)(C)S1)c1ccc(F)c(Cl)c1	40	81	52	36	15*
CC(C)Cn1c(C(C)C)nc([N+](=O)[O-])c1S(=O)(=O)c1ccc(F)cc1	2.1*	x	x	2.4*	x
FC(F)(F)c1cccc(NC(=S)NCC2COc3ccccc3O2)c1 (stereo not drawn)	80	x	x	89	x
Cc1cc(Oc2nc3c(C)cccn3c(=O)c2/C=C(\C#N)S(=O)(=O)c2ccc(Cl)cc2)ccc1Cl	3.9*	x	x	1.4*	x
COC(=O)c1ccccc1NC(=O)CSCC(=O)Nc1ccc(F)cc1	103	x	x	103	x
CC(NC(=O)COC(=O)Cc1ccsc1)c1ccccc1 (stereo not drawn)	92	x	x	102	x
Cc1ccccc1C(=O)NC1CCN(CC(=O)Nc2nccs2)CC1	97	94	98	110	16*
COC(=O)C(C)Sc1nc2c([nH]c3ccccc32)c(=O)n1C (stereo not drawn)	46	99	82	39	39*
O=C(Nc1ccc([N+](=O)[O-])cc1)c1nc[nH]c1C(=O)NC1CCCCC1	2.8*	x	x	1.2*	x
COCc1cc(C)nc(N2CCc3ccccc32)c1C#N	91	103	96	80	31*
O=c1cc(CN2CCN(c3ccccc3F)CC2)c2cc(O)c(-c3ccccc3)cc2o1	83	x	x	73	x
COCc1nnc(NC(=O)c2ccccc2[N+](=O)[O-])s1	100	x	x	100	x
CCn1nc(C(=O)NC2=NCCS2)c2ccccc2c1=O	99	93	2.7*	105	98
COc1ccc(-c2nnnn2-c2ccccc2OC)cc1	43	82	72	42	22*
COc1ccc(S(=O)(=O)N2CCCN(S(=O)(=O)c3ccc(OC)c(C)c3)CC2)cc1C	49	94	66	50	33*
Cc1ccc2nc(C)/c(=N\O)c(C)nc2c1	88	98	93	87	6.8*
CC(=O)c1ccc(NC(=O)c2ccc(S(=O)(=O)N3CCCC3)cc2)cc1	96	103	99	102	80
N=c1c(S(=O)(=O)c2ccccc2)cc2c(=O)n3ccccc3nc2n1Cc1ccco1	7	76	87	4	11*
COc1ccc(Cl)cc1NC(=O)Cn1c(=O)n2nc(C)nc2c2ccccc21	93	103	93	88	0.9*
Cc1ccc(Cn2ccc(NC(=O)c3cc4nc(-c5ccco5)cc(C(F)(F)F)n4n3)n2)cc1	61	67	68	54	35*
Cc1cccc2cc(C(c3nnnn3Cc3ccccc3)N3CCCc4ccccc43)c(=O)[nH]c12 (stereo not drawn)	1.8*	x	x	2.7*	x
Cc1ccc2c(CC(=O)NCc3ccco3)coc2c1C	29	55	53	37	27*
SMILES	bCat KO growth	Lung fibro prol	HUVEC prolif 384	HCT116 PTEN-null	H69AR inhibit
Cc1ccc(NC(=O)c2oc3ccc(S(=O)(=O)N4CCOCC4)cc3c2C)cc1C	62	83	60	62	37*
COc1ccccc1N/C(=N/S(=O)(=O)c1ccc(C)cc1)c1ccc(Cl)cc1	80	x	x	67	x
CCc1nnc(NC(=O)c2ccc(S(=O)(=O)N(CCOC)CCOC)cc2)o1	99	98	98	96	66
Cc1ccc(S(=O)(=O)NC2CCCc3ccccc32)cc1C (stereo not drawn)	89	96	99	89	104
COc1cc2cc(C(c3nnnn3C3CCCC3)N3CCCCC3)c(=O)[nH]c2cc1OC (stereo not drawn)	93	95	91	98	90
O=C(OCn1ncc(Br)c(Br)c1=O)c1ccccc1Cl	1.5*	2.7*	2.6*	2.0*	1.2*
Cc1nn(-c2ccccn2)c2c1-c1nc(N)ncc1CC2	98	102	81	91	68
Cc1ccc(-n2nc(C)c(C3C(C#N)=C(N)OC4=C3C(=O)CCC4)c2Cl)cc1 (stereo not drawn)	x	92	91	x	51
CCCCOC(=O)c1ccc(NC(=O)/C=C/c2cccs2)cc1	84	x	x	80	x
CC(C)CC(NC(=O)OC(C)(C)C)C(=O)NC(C(=O)NC(C)C(N)=O)C(C)C (stereo not drawn)	85	94	87	102	99
CN(C(=O)c1cccc(Nc2ccc(-c3ccc4c(c3)OCCO4)nn2)c1)C1CCCCC1	52	107	51	41	17*
Clc1ccc(Nc2nc3ccccc3n3nnnc23)cc1	69	68	52	77	44
COc1ccc(CCN(C(=S)Nc2ccccc2)C2CC(=O)N(c3ccccc3)C2=O)cc1 (stereo not drawn)	50	x	x	66	x
CC1=CC(=O)C=C(C)C1=NOc1ccccc1[N+](=O)[O-]	7	x	x	5	x
Cc1[nH]c2ccccc2c1CN1CCc2ccccc2C1	2.2*	63	79	2.7*	35*
COc1ccc(-c2nnn(CC(=O)Nc3sc4c(c3C#N)CCCC4)n2)cc1	91	108	108	93	6.8*
CCN1/C(=C/c2ccc3cccc(C)c3[n+]2CC)Sc2ccccc21	1.7*	x	x	2.0*	x
CC(C)(C)c1ccc(C(=O)NCCCN2CCN(CCCNC(=O)c3ccc(C(C)(C)C)cc3)CC2)cc1	1.3*	x	x	1.8*	x
COc1ccc(S(=O)(=O)Oc2ccc3c(c2)O/C(=C\c2cccnc2)C3=O)cc1	29	94	93	21	17*
O=S(=O)(NC1CCc2ccccc21)c1ccc(S(=O)(=O)N2CCCC2)cc1 (stereo not drawn)	79	96	93	74	80
O=C(Nc1cccc(-c2nc3ccccc3[nH]2)c1)c1ccco1	96	96	77	84	34*
CCn1c2ccccc2c2cc(/C=N/n3cn[nH]c3=S)ccc21	70	85	76	56	15*
CC1CCCN(S(=O)(=O)c2ccc(NC(=O)Cn3nnc(-c4ccccc4F)n3)cc2)C1 (stereo not drawn)	96	98	63	106	45
O=C(Oc1ccccc1)c1cccc2cccnc12	3.3*	36*	87	1.7*	0.8*
Cc1cccc(N2CCN(C(=O)c3cc4n(n3)C(C(F)(F)F)CC(c3ccco3)N4)CC2)c1C (stereo not drawn)	2.2*	x	x	3.5*	x
Cc1ccc2sc(NNC(=O)c3cc(-c4cccs4)nc4ccccc34)nc2c1C	4.8*	x	x	4	x
COc1ccccc1NC(=O)c1ccc(NC(=O)CSc2nnnn2C)cc1	81	104	97	91	2.2*
COc1ccc(CN=C(C)c2c(C(F)(F)F)[nH]n(-c3nc4ccccc4s3)c2=O)cc1	33	101	22*	38	13*
COc1cc2c3c(c1)-c1c(sn(-c4cc(OC)ccc4OC)c1=S)C(C)(C)N3C(=O)C2=O	2.4*	101	51	1.2*	3.9*

Compound activity: PubChem, SRMLSC
